Columns and labels:
[1] = Antioxidant activity assessed as inhibition of AAPH-induced peroxyl radical generation measured as trolox equivalent at 10 uM preincubated for 30 mins followed by AAPH addition measured evey 60 secs for 60 cycles by ORAC-FL assay; type: functional; conditions: in the assay text read “90 secs” for “60 secs”
Procedure, shortened: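 Fluorescein (12 nM) preincubated with compound (1-20 µM) or Trolox standard (1-50 µM) in D-PBS, at least 30 min at 37 °C. Reaction started with AAPH (30 mM). Fluorescence (ex 485/em 520 nm) read every 90 s for 60 cycles. Net AUC is converted to Trolox equivalents via the Trolox calibration line. Values are reported at 10 µM, from at least three independent experiments in triplicate.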

[2] = Metal chelating activity of compound assessed as compound-Cu2+ complex formation at 2 mM after 10 mins in presence of CuSO4.5H2O by complexometric indicator murexide based UV-Vis spectrophotometric analysis; type: physicochemical; conditions: 2000 µM
Procedure, shortened: (§1)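 Compound (0.02-2 mM) incubated with CuSO4 (120 µM) for 10 min at rt, in 10 mM hexamine/HCl with 10 mM KCl (pH 5.0), or in buffer/MeOH 75:25 for poorly soluble compounds. Murexide added, 1 min more. The A485/A520 ratio gives free Cu2+ from a CuSO4 calibration curve (0-125 µM). % chelation is taken by difference from the no-compound control; triplicates.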

[3] = Metal chelating activity of compound assessed as compound-Cu2+ complex formation at 0.1 mM after 10 mins in presence of CuSO4.5H2O by complexometric indicator murexide based UV-Vis spectrophotometric analysis; type: physicochemical; conditions: 100 µM; procedure, shortened: as §1
[4] = Reactive carbonyl species trapping activity of compound assessed as MDA adduct formation at 10 mM preincubated for 24 hrs with MDA measured after 24 hrs by LCMS analysis; type: physicochemical; conditions: 10000 µM
[5] = Reactive carbonyl species trapping activity of compound assessed as MGO adduct formation at 10 mM preincubated for 24 hrs with MGO measured after 0.5 hrs by LCMS analysis; type: physicochemical; conditions: 10000 µM
[6] = Reactive carbonyl species trapping activity of compound assessed as MGO adduct formation at 10 mM preincubated for 24 hrs with MGO measured after 15 mins by LCMS analysis; type: physicochemical; conditions: 0.25 h, 10000 µM
[7] = Reactive carbonyl species trapping activity of compound assessed as MDA adduct formation at 10 mM preincubated for 24 hrs with MDA measured after 0.5 hrs by LCMS analysis; type: physicochemical; conditions: 10000 µM
[8] = Metal chelating activity of compound assessed as compound-Cu2+ complex formation at 0.08 mM after 10 mins in presence of CuSO4.5H2O by complexometric indicator murexide based UV-Vis spectrophotometric analysis; type: physicochemical; conditions: 80 µM; procedure, shortened: as §1
[9] = Reactive carbonyl species trapping activity of compound assessed as MDA adduct formation at 10 mM preincubated for 24 hrs with MDA measured after 0.25 hrs by LCMS analysis; type: physicochemical; conditions: 10000 µM
[10] = Reactive carbonyl species trapping activity of compound assessed as MGO adduct formation at 10 mM preincubated for 24 hrs with MGO measured after 24 hrs by LCMS analysis; type: physicochemical; conditions: 10000 µM
[11] = Metal chelating activity of compound assessed as compound-Cu2+ complex formation at 0.5 mM after 10 mins in presence of CuSO4.5H2O by complexometric indicator murexide based UV-Vis spectrophotometric analysis; type: physicochemical; conditions: 500 µM; procedure, shortened: as §1
[12] = Metal chelating activity of compound assessed as compound-Cu2+ complex formation at 1 mM after 10 mins in presence of CuSO4.5H2O by complexometric indicator murexide based UV-Vis spectrophotometric analysis; type: physicochemical; conditions: 1000 µM; procedure, shortened: as §1
[13] = Reactive carbonyl species trapping activity of compound assessed as MDA adduct formation at 10 mM preincubated for 24 hrs with MDA measured after 1 hr by LCMS analysis; type: physicochemical; conditions: 10000 µM
[14] = Reactive carbonyl species trapping activity of compound assessed as MGO adduct formation at 10 mM preincubated for 24 hrs with MGO measured after 0.25 hrs by LCMS analysis; type: physicochemical; conditions: 10000 µM
[15] = Reactive carbonyl species trapping activity of compound assessed as MDA adduct formation at 10 mM preincubated for 24 hrs with MDA measured after 5 hrs by LCMS analysis; type: physicochemical; conditions: 10000 µM
[16] = Reactive carbonyl species trapping activity of compound assessed as MGO adduct formation at 10 mM preincubated for 24 hrs with MGO measured after 5 hrs by LCMS analysis; type: physicochemical; conditions: 10000 µM
Rattus norvegicus = species: Rattus norvegicus; experiment: Cytotoxicity against rat […] PC12 cells assessed as reduction in cell viability at 10 to 100 uM after 24 hrs by WST8-based CCK8 assay; type: toxicity; conditions: pc-12, 24 h
Procedure, shortened: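 PC12 Adh cells (rat pheochromocytoma-derived) grown in F-12K with 2.5% FBS, 15% horse serum and pen/strep at 37 °C, 5% CO2. Seeded at 5×10^3 cells/well; treated at 80% confluency with 10 or 100 µM for 24 h. 10% DMSO served as positive cytotoxicity control. CCK-8 added for 1 h at 37 °C, absorbance read at 450 nm. Viability given as % of untreated cells; at least three experiments in triplicate.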

[17] = Reactive carbonyl species trapping activity of compound assessed as MGO adduct formation at 10 mM preincubated for 24 hrs with MGO measured after 1 hr by LCMS analysis; type: physicochemical; conditions: 10000 µM
[18] = Metal chelating activity of compound assessed as compound-Cu2+ complex formation at 0.05 mM after 10 mins in presence of CuSO4.5H2O by complexometric indicator murexide based UV-Vis spectrophotometric analysis; type: physicochemical; conditions: 50 µM; procedure, shortened: as §1
[19] = Metal chelating activity of compound assessed as compound-Cu2+ complex formation at 0.02 mM after 10 mins in presence of CuSO4.5H2O by complexometric indicator murexide based UV-Vis spectrophotometric analysis; type: physicochemical; conditions: 20 µM; procedure, shortened: as §1
[20] = Metal chelating activity of compound assessed as compound-Cu2+ complex formation at 200 uM after 10 mins in presence of CuSO4.5H2O by complexometric indicator murexide based UV-Vis spectrophotometric analysis; type: physicochemical; procedure, shortened: as §1

| Compound | Activity (umolequiv/umol) [1] | Activity [2] [%] | Activity [3] [%] | Activity [4] [%] | Activity [5] [%] | Activity [6] [%] | Activity [8] [%] | Activity [9] [%] | Activity [10] [%] | Activity [11] [%] | Activity [12] [%] | Activity [13] [%] | Activity [14] [%] | Activity [15] [%] | Activity [16] [%] | Activity (Rattus norvegicus) | Activity [18] [%] | Activity [19] [%] | Activity [20] [%] | other results |
| --- | --- | --- | --- | --- | --- | --- | --- | --- | --- | --- | --- | --- | --- | --- | --- | --- | --- | --- | --- | --- |
| NCCC(=O)N[C@@H](Cc1c[nH]cn1)C(=O)O | 0.08 |  |  |  |  |  |  |  |  |  |  |  |  |  |  |  |  |  |  |  |
| COc1cc(/C=C/C(=O)NCCCCC(N)CN)ccc1O.Cl.Cl (centres undefined) | 1.5 | 59.06 | 15.88 | 100 | 100 | 100 | 12.17 | 17 | 100 | 42.89 | 52.15 | 17 | 100 | 24 | 100 | Non-Toxic | 7.96 | 5.39 |  | Activity [7]: 17%; Activity [17]: 100% |
| Cl.Cl.NCC(N)CCCCNC(=O)CCn1cccc(OCc2ccccc2)c1=O (centres undefined) |  | 67.84 | 21.41 |  |  |  | 19.27 |  |  | 51.43 | 61.48 |  |  |  |  |  | 12.05 | 6.59 | 33.91 |  |
| NCCC(=O)N[C@@H](Cc1cnc[nH]1)C(=O)O [CARNOSINE] |  | 41.7 | 0.72 | 66 | 51 | 46 | 0.38 | 23 | 59 | 5.39 | 16.92 | 40 | 46 | 38 | 58 |  | 0 | 0.73 | 1.53 | Activity [7]: 32% |
| CC(C)(C)OC(=O)NCC(CCCCNC(=O)CCn1cccc(O)c1=O)NC(=O)OC(C)(C)C.Cl.Cl (centres undefined) |  | 94.72 | 34.48 |  |  |  | 30.19 |  |  | 76.54 | 89.96 |  |  |  |  |  | 19.87 | 11.08 | 54.61 |  |
| COc1cc(/C=C/C(=O)N2CCN(C(=O)CCC(N)CN)CC2)ccc1O.Cl.Cl (centres undefined) | 2.05 | 81.81 | 28.75 |  |  |  | 22.44 |  |  | 61.66 | 71.51 |  |  |  |  | Non-Toxic | 14.92 | 3.3 | 45.61 |  |
| Cl.Cl.NCC(N)CCCCNC(=O)CCn1cccc(O)c1=O (centres undefined) | 1.21 | 87.04 | 41.17 | 95 | 96 | 98 | 34.87 | 65 | 100 | 81.17 | 85.56 | 69 | 98 | 73 | 99 | Non-Toxic | 24.51 | 12.05 | 62.77 |  |

Reference: ChEMBL document CHEMBL3865830, “Multifunctional diamine AGE/ALE inhibitors with potential therapeutical properties against Alzheimer's disease” (Eur J Med Chem, 2016)
